Measured values as given in PMC10520980 (European journal of medicinal chemistry, 2022).
Read-outs that look alike come from different tables or passages of the source.

Tests used:
[1] = system: NTMT1 and NTMT2; details: cited from earlier work
[2] = target: T1, NTMT1 (Homo sapiens, UniProt Q9BV86); details: read-out: cellular IC50; HCT116; cited from earlier work
T1 sequence (Q9BV86 1-223): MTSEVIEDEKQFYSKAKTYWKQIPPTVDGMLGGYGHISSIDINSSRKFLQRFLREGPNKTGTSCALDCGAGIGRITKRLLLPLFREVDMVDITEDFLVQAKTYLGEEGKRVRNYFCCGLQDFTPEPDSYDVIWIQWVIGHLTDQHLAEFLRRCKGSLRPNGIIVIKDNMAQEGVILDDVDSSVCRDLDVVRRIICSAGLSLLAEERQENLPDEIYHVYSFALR

[3] = target: T1, NTMT1; details: read-out: cellular IC50; HT29; cited from earlier work
[4] = target: T1, NTMT1; assay: Degradation of NTMT1 in HCT116; format: cell-based; details: for DC50: read-out: DC50, NTMT1 degradation, HCT116, 24 h, Western blot; for fold less potent than degrader 1 (DC50): HCT116
Procedure, shortened: (§1)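 Cells were seeded at 8×10^4 per well, grown 24 h, then treated with graded concentrations for 24 h or at 50 μM over a time course, with DMSO control. Lysis was in Tris pH 8.0/NaCl/NP-40/Triton buffer, followed by BCA. 20 μg protein was run on 10% SDS-PAGE with PVDF transfer. Membranes were probed with rabbit anti-NTMT1 and anti-β-actin overnight at 4 °C, then chemiluminescence. Densitometry was normalised to DMSO, and DC50 was derived from these values. Triplicates.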

[5] = target: T1, NTMT1; assay: Degradation of NTMT1 in HT29; format: cell-based; details: for DC50: read-out: DC50, NTMT1 degradation, HT29, 24 h, Western blot
Procedure, shortened: as §1

[6] = target: NTMT2 (Homo sapiens, UniProt Q5VVY1); assay: Selectivity: NTMT2 protein level in HCT116 and HT29; format: cell-based; details: 24 h
Chain of NTMT2 (Q5VVY1 whole entry): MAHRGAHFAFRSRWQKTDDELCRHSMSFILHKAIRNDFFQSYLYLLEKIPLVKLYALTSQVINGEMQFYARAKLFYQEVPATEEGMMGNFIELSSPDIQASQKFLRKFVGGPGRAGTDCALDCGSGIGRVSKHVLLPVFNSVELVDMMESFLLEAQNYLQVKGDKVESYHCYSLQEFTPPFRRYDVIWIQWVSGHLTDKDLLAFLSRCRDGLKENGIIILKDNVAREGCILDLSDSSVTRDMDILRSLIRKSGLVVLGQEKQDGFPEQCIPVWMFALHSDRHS
Procedure, shortened: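 HCT116 and HT29 cells were treated with a range of degrader concentrations for 24 h. Lysates were resolved by SDS-PAGE, and NTMT1, NTMT2 and β-actin band regions were cut from the same membrane. These were probed with rabbit anti-NTMT1, anti-NTMT2 and anti-actin, then goat anti-rabbit secondary and chemiluminescence. Triplicates.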

[7] = system: HCT116; assay: Cytotoxicity, WST-8 assay, HCT116; format: cell-based, human; details: HCT116, up to 64 μM, 24 h
Procedure, shortened: (§2)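 Cells were seeded at 5×10^3 per well and cultured 24 h. They were then exposed to a range of test compound concentrations or DMSO vehicle. A solution of 5 mM WST-8 plus 0.2 mM 1-methoxyphenazinium salt in 150 mM NaCl was added, followed by 3 h at 37 °C in 5% CO₂. Absorbance was read at 490 nm. Triplicates.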

[8] = system: HT29; assay: Cytotoxicity, WST-8 assay, HT29; format: cell-based, human; details: HT29, up to 64 μM, 24 h
Procedure, shortened: as §2

[9] = system: ntmt1 KO HCT116 cells; assay: Cell proliferation assay; format: cell-based, human; details: ntmt1 KO HCT116, various concentrations, 72 h
[10] = system: calreticulin (CALR); assay: CALR expression by Western blot; format: cell-based, human; details: HCT116, 25 μM, 24 h
Procedure, shortened: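 HCT116 cells were treated at 25 μM for 24 h alongside the inhibitor comparator. Cells were lysed at 4 °C for 1 h in Tris pH 8.0/NaCl/NP-40/Triton X-100 buffer with protease inhibitor, and protein was quantified by BCA. 10 μg protein was run on 8% SDS-PAGE and transferred to PVDF. Blots were probed with rabbit anti-CALR and anti-β-actin, detected by chemiluminescence and quantified by densitometry. Triplicates.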

[11] = target: NTMT1-eGFP fusion protein (Homo sapiens, UniProt Q9BV86); assay: NTMT1 degradation visualized by fluorescence; format: cell-based; details: HCT116, 100 μM, 24 h
Procedure, shortened: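 HCT116 cells were seeded at 1.5×10^5 per well. After 12 h they were transfected with pEGFP-n1-NTMT1 or empty pEGFP-n1 using Lipofectamine 3000 in reduced-serum medium with 20% FBS, for 8 h. Cells recovered 24 h in complete medium, then received 100 μM degrader or DMSO for 24 h. The GFP fusion was imaged on an inverted fluorescence microscope.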

[12] = system: eGFP; assay: Control with plasmid expressing only eGFP in HCT116; format: cell-based, human; details: HCT116, 100 μM, 24 h

NCCCC[C@H](NC(=O)[C@@H]1CCCN1C(=O)Cc1ccc(O)cc1)C(=O)N[C@@H](CCCN=C(N)N)C(N)=O [BM30]
selectivity toward NTMT1 and NTMT2 [1]: nonselective inhibitor

NCCCC[C@H](NC(=O)[C@@H]1CCCN1C(=O)Cc1cccc2ccccc12)C(=O)Nc1ccccc1C(N)=O [DC541, (S)-N-((S)-6-amino-1-((2-carbamoylphenyl)amino)-1-oxohexan-2-yl)-1-(2-(naphthalen-1-yl)acetyl)pyrrolidine-2-carboxamide]
IC50 [2]: > 100 µM | IC50 [3]: ~30 µM

Cc1ncsc1-c1ccc(CNC(=O)[C@@H]2C[C@@H](O)CN2C(=O)[C@H](C(C)C)N2Cc3ccccc3C2=O)c(OCCNC(=O)c2ccccc2NC(=O)[C@H](CCCCN)NC(=O)[C@@H]2CCCN2C(=O)Cc2cccc3ccccc23)c1 [degrader 1, (2S,4R)-N-(2-(2-(2-((S)-6-amino-2-((S)-1-(2-(naphthalen-1-yl)acetyl)pyrrolidine-2-carboxamido)hexanamido)benzamido)ethoxy)-4-(4-methylthiazol-5-yl)benzyl)-4-hydroxy-1-((S)-3-methyl-2-(1-oxoisoindolin-2-yl)butanoyl)pyrrolidine-2-carbox amide]
NTMT1 degradation after pre-treatment with proteasome inhibitor MG-132 ([4]; HCT116, 1 μM MG-132 for 2 h, then 50 μM compound 24 h): completely abolished | NTMT1 level (Western blot) ([4]; HCT116, 25 μM, 24 h): almost depleted | NTMT1 level within 24 h ([4]; HCT116, 50 μM, 24 h): almost completely depleted | DC50 [4]: 7.53 µM | onset of pronounced change of NTMT1 levels ([5]; HT29, 50 μM): not observed until 6 h | DC50 [5]: 18.1 µM | degradation of NTMT2 ([6]; HCT116, various concentrations): cannot induce degradation of NTMT2 | degradation of NTMT2 ([6]; HT29, various concentrations): cannot induce degradation of NTMT2 | cytotoxicity (cell viability, WST-8) [7]: No significant cytotoxicity | cytotoxicity (cell viability, WST-8) [8]: No significant cytotoxicity | antiproliferative effect on ntmt1 KO cells [9]: neither compound displayed an antiproliferative effect | CALR expression relative to inhibitor 4 (Western blot) [10]: ~ 1.4 fold | fluorescence of NTMT1-eGFP fusion protein [11]: most fluorescence signals were lost | fluorescence of eGFP only (control plasmid) [12]: did not show obvious reduction of fluorescence

Cc1ncsc1-c1ccc(CNC(=O)[C@@H]2C[C@@H](O)CN2C(=O)[C@H](C(C)C)N2Cc3ccccc3C2=O)c(OCCOCCNC(=O)c2ccccc2NC(=O)[C@H](CCCCN)NC(=O)[C@@H]2CCCN2C(=O)Cc2cccc3ccccc23)c1 [degrader 2, (2S,4R)-N-(2-(2-(2-(2-((S)-6-amino-2-((S)-1-(2-(naphthalen-1-yl)acetyl)pyrrolidine-2-carboxamido)hexanamido)benzamido)ethoxy)ethoxy)-4-(4-methyl-thiazol-5-yl)benzyl)-4-hydroxy-1-((S)-3-methyl-2-(1-oxoisoindolin-2-yl)butanoyl)pyrrolidine-2-carboxamide]
fold less potent than degrader 1 (DC50) [4]: ≥ 9 fold | DC50 [4]: 79.7 µM | DC50 [5]: 53.7 µM

Cc1ncsc1-c1ccc(CNC(=O)[C@@H]2C[C@@H](O)CN2C(=O)[C@H](C(C)C)N2Cc3ccccc3C2=O)c(OCCOCCOCCOCCNC(=O)c2ccccc2NC(=O)[C@H](CCCCN)NC(=O)[C@@H]2CCCN2C(=O)Cc2cccc3ccccc23)c1 [degrader 3, (2S,4R)-N-(2-((1-(2-((S)-6-amino-2-((S)-1-(2-(naphthalen-1-yl)acetyl)pyrrolidine-2-carboxamido)hexanamido)phenyl)-1-oxo-5,8,11-trioxa-2-azatridecan-13-yl)oxy)-4-(4-methylthiazol-5-yl)benzyl)-4-hydroxy-1-((S)-3-methyl-2-(1-oxoisoindolin-2-yl)butanoyl)pyrrolidine-2-carboxamide]
fold less potent than degrader 1 (DC50) [4]: ≥ 9 fold | DC50 [4]: 66.4 µM | DC50 [5]: 53.7 µM

Cc1ncsc1-c1ccc(CNC(=O)[C@@H]2C[C@H](O)CN2C(=O)[C@H](C(C)C)N2Cc3ccccc3C2=O)c(OCCNC(=O)c2ccccc2NC(=O)[C@H](CCCCN)NC(=O)[C@@H]2CCCN2C(=O)Cc2cccc3ccccc23)c1 [inhibitor 4, (2S,4S)-N-(2-(2-(2-((S)-6-amino-2-((S)-1-(2-(naphthalen-1-yl)acetyl)pyrrolidine-2-carboxamido)hexanamido)benzamido)ethoxy)-4-(4-methylthiazol-5-yl)benzyl)-4-hydroxy-1-((S)-3-methyl-2-(1-oxoisoindolin-2-yl)butanoyl)-pyrrolidine-2-carboxamide]
NTMT1 level relative to DMSO control ([4]; HCT116, 50 μM, 24 h): unable to reduce NTMT1 levels | NTMT1 level relative to DMSO control ([5]; HT29, 50 μM, 24 h): unable to reduce NTMT1 levels | cytotoxicity (cell viability, WST-8) [7]: No significant cytotoxicity | cytotoxicity (cell viability, WST-8) [8]: No significant cytotoxicity | antiproliferative effect on ntmt1 KO cells [9]: neither compound displayed an antiproliferative effect
